CHRM4 PAM – potentiates acetylcholine response at human M4 receptor | CHO-K1 hM4/Gqi5, Fluo-8 calcium fluorescence, ACh EC20; 0% = ACh EC20, 100% = maximal ACh | actives 0.4% (n = 360,000) | P08173 | activation, % at 3 µM;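 active = activation above its plate's cutoff, the mean activation of sample wells plus 3 SD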
Target sequence (P08173 whole entry, looked up): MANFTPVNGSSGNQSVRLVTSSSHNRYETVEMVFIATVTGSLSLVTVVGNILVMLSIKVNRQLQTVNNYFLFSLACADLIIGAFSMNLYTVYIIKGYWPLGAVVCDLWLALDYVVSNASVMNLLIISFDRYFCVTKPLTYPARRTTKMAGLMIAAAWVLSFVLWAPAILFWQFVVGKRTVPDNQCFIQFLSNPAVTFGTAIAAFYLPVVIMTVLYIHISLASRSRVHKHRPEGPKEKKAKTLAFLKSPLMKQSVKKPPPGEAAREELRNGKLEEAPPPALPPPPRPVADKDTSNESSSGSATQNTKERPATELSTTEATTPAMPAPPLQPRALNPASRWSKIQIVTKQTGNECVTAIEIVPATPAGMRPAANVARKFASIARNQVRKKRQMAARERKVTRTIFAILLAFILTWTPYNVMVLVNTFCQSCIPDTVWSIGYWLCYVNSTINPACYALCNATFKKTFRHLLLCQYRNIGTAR
M4 ag – agonists of human muscarinic M4 receptor (CHRM4). P08173. activation, % at 3 µM. AID 624127. CHO-K1 hM4/Gqi5, Fluo-8 calcium fluorescence; vehicle 0%, full acetylcholine response 100%. actives 0.14% (n = 360,000);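 active = activation above the run mean over all test wells plus 3 SD, cut at about 32% in these data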;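 note: peak over basal fluorescence ratio per well then scaled between controls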
CHRM4 antagonist – antagonists of human muscarinic M4 receptor (CHRM4). P08173. CHO-hM4 cells, ACh EC80, Fluo-8 calcium fluorescence. inhibition, % at 3 µM. actives 0.73% (n = 360,000);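 active = inhibition above its plate's cutoff, the mean inhibition of sample wells plus 3 SD, cut at about 27% in these data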
M5 PAM – positive allosteric modulators of human muscarinic M5 receptor. P08912. CHO-K1 hM5, Fluo-8 calcium, ACh EC20 PAM; 0% = ACh EC20, 100% = ACh EC100. activation, % at 3 µM. actives 0.3% (n = 360,000). AID 624038;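 active = activation above the run cutoff, the mean activation of all test compounds plus 3 SD, cut at about 18% in these data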
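Replicates: One well per compound, no replicates | System: Human M5 receptor in CHO-K1 cells | Benchmarks: Low control EC20 acetylcholine (0%), high control EC100 acetylcholine (100%) | Probe or stimulus: Acetylcholine, EC20 level | Times: Fluo-8 loading 80 min at 37 °C plus 30 min room temperature | Signal: Intracellular calcium via Fluo-8 fluorescence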
CHRM5 agonist – CHRM5 agonism in calcium assay; actives 0.19% (n = 360,000); activation, % at 3 µM; CHO-K1 hM5 cells, Fluo-8 calcium fluorescence; 0% DMSO wells, 100% maximal acetylcholine response; P08912; AID 624037;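 active = activation above the run's mean over test compounds plus 3 SD, cut at about 23% in these data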;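 note: signal is peak over basal fluorescence ratio across the kinetic read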
M5 antag – blocks acetylcholine activation of human M5 receptor | P08912 | CHO-hM5 cells, Fluo-8 calcium fluorescence, ACh EC80 | inhibition, % at 3 µM | actives 0.59% (n = 360,000);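 active = inhibition above a per-plate cutoff, the mean of that plate's test compounds plus 3 SD, cut at about 27% in these data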
Large screens that a line does not name were inactive. This is a sample that favours compounds with a hit; in the whole collection about 1.8% have one here.

O=C1NC(=O)C(=Cc2ccc(OCC(=O)N3CCOCC3)cc2)C(=O)N1	none
O=C(Nc1ccc(Cl)c(Cl)c1)c1ccco1	none
CCN1CCN(c2nc3c(c(=O)[nH]2)CCCC3)CC1	CHRM4 PAM 25.9
O=c1[nH]c2ccccc2n1C1CCN(Cc2ccc(-c3[nH]c4cc5ncnc5cc4nc3-c3ccccc3)cc2)CC1	CHRM5 agonist 67.3
CC1(C)CCCN1CCC(C(N)=O)(c1ccccc1)c1ccccc1	CHRM4 antagonist 97.9, M5 antag 99.1
O=P1(NCCCl)OCCC(OO)N1CCCl (centres undefined)	none
O=C1CN=C(c2cc([N+](=O)[O-])ccc2Cl)c2cc([N+](=O)[O-])ccc2N1	CHRM4 PAM 13.7
C[n+]1c(-c2ccccc2)cc(CCCCc2cc(-c3ccccc3)[n+](C)c(-c3ccccc3)c2)cc1-c1ccccc1	CHRM4 antagonist 47
CCOC(C(=O)OCCC[N+](C)(CC)CC)(c1ccccc1)c1ccccc1	M5 antag 55.5
C[N+]1([O-])[C@@H]2CC(OC(=O)[C@H](CO)c3ccccc3)C[C@H]1[C@@H]1O[C@@H]12 (some centres undefined)	CHRM4 antagonist 99.2, M5 antag 98.0
CCN(CC)CCCOC(=O)C(OC(C)C)(c1ccccc1)c1ccccc1	CHRM4 antagonist 82.8, M5 antag 97.8
O=C(C[N+]12CCC(CC1)C(OC(=O)c1ccccc1)C2)c1ccc([N+](=O)[O-])cc1 (centres undefined)	none
CCCCn1c(=O)c(C(=O)Nc2ncccc2C)c(O)c2ccccc21	M4 ag 33.4
CCC(=NCc1cccnc1)c1c(O)n(-c2ccc(Cl)cc2)c(=O)[nH]c1=O	none
CC(=O)N1CCC(N2CCCC(C(=O)c3cccc(Cl)c3)C2)CC1 (centres undefined)	CHRM4 antagonist 26.6
CCOc1ccc(C(=O)OC2CC3CCC(C2)N3C)cc1 (centres undefined)	none
CCOC(=O)CNC(=O)CSP(=S)(OCC)OCC	CHRM4 PAM 32.8
CCOC(=O)[C@]12Cc3ccc(C)cc3[C@H]1N(C1CCCCC1)C(=O)c1cc(OC)ccc12	none
C[C@@H]1CN([C@@H](C)CO)C(=O)CCCn2nncc2CO[C@H]1CN(C)C(=O)Oc1ccccc1	none
CC[N+](C)(CC)CCCOC(=O)C(O)(c1ccccc1)C1CCCCC1 (centres undefined)	CHRM4 antagonist 98.5, M5 antag 98.2
C[C@]12CC[C@H](O)C[C@@H]1CC[C@@H]1[C@@H]2CC[C@]2(C)C(=O)CC[C@@H]12	CHRM5 agonist 48
CCCCCC[N+](=O)[O-]	none
O=C1NC(=O)C(Nc2ccc(Cl)c(Cl)c2)C(=O)N1	none
CC(=O)c1cn(Cc2ccc(C#N)cc2)c2ccccc12	M5 antag 42.0
O=C(CF)NC(NC(=S)Nc1ccccc1O)C(Cl)(Cl)Cl (centres undefined)	CHRM4 PAM 20.1
C=CCNC(=S)Nc1ccc(OC(=O)Nc2ccc(Cl)c(Cl)c2)cc1	M5 antag 28
O=[N+]([O-])c1cc([As](=O)(O)O)ccc1O	CHRM5 agonist 36
O=C(Nc1ccc(Br)cc1)c1nn(C23CC4CC(CC(C4)C2)C3)cc1Br	none
CCN1CCN(CC(c2ccccc2)c2ccccc2)CC1	M5 antag 35.8
CCOC(=O)C1SC2(C(F)(F)F)CC1(O)c1c(C)cc(C)nc1O2 (centres undefined)	CHRM4 PAM 45.3
Oc1cccc(/C=N/NP(=S)(c2ccccc2)c2ccccc2)c1	none
Nc1ccccc1-[n+]1c(-c2ccccc2)cc(-c2ccccc2)cc1-c1ccccc1	none
Cn1c(O)c(C=NCCN2CCOCC2)c(=O)[nH]c1=S	none
C[C@]12CCC3[C@@H](CC[C@@H]4C[C@H](O)CC[C@]34C)[C@@H]1CCC2=O (some centres undefined)	none
C[N+]12CCC(CC1)C(=C(c1ccccc1)c1ccccc1)C2	CHRM4 antagonist 97.2, M5 antag 99.1
CCCCCCn1c(=O)c(C(=O)Nc2ncccc2C)c(O)c2ccccc21	none
Cc1cc(C)nc(N2Cc3ccccc3C2=N)n1	none
CCC(CO)(C(=O)OC1C[N+]2(C)CCC1CC2)c1ccccc1 (centres undefined)	CHRM4 antagonist 98.5, M5 antag 98.9
C[N+]12CCC(CC1)C(C(O)(c1ccccc1)c1cccs1)C2 (centres undefined)	CHRM4 antagonist 94.3, M5 antag 93.7
CCCN1CCC[C@H](c2cccc(O)c2)C1	none
CCOc1ccc(-c2c(C)n(-c3ccc(OCC)cc3)c3[n+]2CCCCC3)cc1	M5 antag 34.5
CCn1ccnc1CN1CCCC(C(=O)c2cccc(C(F)(F)F)c2)C1 (centres undefined)	CHRM4 antagonist 46.8
COc1ccc(-n2c(/C=C3/C(=O)Nc4ccccc43)nc3ccccc3c2=O)cc1	CHRM4 antagonist 97.1
CCOC(C(=O)OCC(O)CN(CC)CC)(c1ccccc1)c1ccccc1 (centres undefined)	none
O=[N+]([O-])c1ccc(N2CCCCC2)c2ncccc12	none
Cc1ccc(N=C(N(C)C)P(=O)(N(C)C)N(C)C)cc1	none
COC(=O)C1=C(c2ccc(F)cc2OCc2ccccc2)C[C@@H]2CC[C@H]1N2C(=O)N1CCC(C)CC1	CHRM4 antagonist 38
CC[C@H]1CN2CC[C@@]3(C(=O)Nc4ccccc43)[C@@H]2C[C@@H]1/C(=C\OC)C(=O)OC	none
C[C@H](NC(=O)N1C[C@H]2C[C@@H](C1)c1cccc(=O)n1C2)C(=O)Nc1cccc(F)c1	none
CN1CCC(C)(O)C2CCCCC21 (centres undefined)	none
CC1CCCC(C)N1/N=C/c1c[nH]c2ccc(Br)cc12 (centres undefined)	none
O=C(O)C(O)(c1ccccc1)C1CCCCC1 (centres undefined)	none
Cc1ccc(C[n+]2c(-c3ccc(C)cc3)cc(-c3ccc(C)cc3)cc2-c2ccc(C)cc2)cc1	M5 antag 37
CCOc1ccc(-n2c(O)c(N=Nc3ccc([N+](=O)[O-])cc3)c(=O)[nH]c2=O)cc1	none
CC(=O)c1ccc(NC2=NCCCS2)cc1	M5 antag 30.8
